ChEMBL document CHEMBL1148314, “4-(omega-(alkyloxy)alkyl)-1H-imidazole derivatives as histamine H(3) receptor antagonists/agonists” (J Med Chem, 2004)

How the values were obtained:
Histamine H3 receptor [1] = target: T1, Histamine H3 receptor (Rattus norvegicus, UniProt Q9QYN8); experiment: In vitro […] against rat histamine H3 receptor
In short: (§1)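 Rat cerebral cortex synaptosomes preloaded 30 min at 37 °C with L-[3H]histidine 0.4 μM in modified Krebs–Ringer, washed, then depolarized 2 min with 2 or 30 mM K+. Drugs and 1 μM histamine added 5 min before the stimulus. [3H]histamine measured by scintillation after purification; Ki by Cheng–Prusoff, mean ± SEM of at least three experiments.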

Mus musculus = experiment: Potency after oral administration in vivo in mice; assay type: functional
Histamine H2 receptor = Histamine H2 receptor (Cavia porcellus, UniProt P47747); experiment: Functional H2 receptor antagonistic activity in vitro assay on the isolated spontaneously beating guinea-pig right atrium; assay type: tissue-based, Cardiac atrium; settings: read-out: pA2 (converted)
In short: (§2)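 Isolated guinea-pig tissues, spontaneously beating right atrium for H2 and ileum for H1, tested by standard methods. At least triplicate; values are means.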

Histamine H1 receptor = Histamine H1 receptor (Cavia porcellus, UniProt P31389); experiment: Functional Histamine H1 receptor antagonistic activity in vitro assay on guinea pig ileum; assay type: tissue-based; settings: read-out: pA2 (converted); in short: as §2
Histamine H3 receptor [2] = target: T1, Histamine H3 receptor; experiment: Functional Histamine H3 receptor antagonistic activity in vitro assay on synaptosomes of rat cerebral cortex; assay type: subcellular, Brain; in short: as §1
Histamine H3 receptor [3] = target: Histamine H3 receptor (Cavia porcellus, UniProt Q9JI35); experiment: Functional Histamine H3 receptor antagonistic activity in vitro assay on guinea pig ileum; assay type: tissue-based; settings: read-out: pA2 (converted)
In short: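 Guinea-pig ileal longitudinal muscle–myenteric plexus strips at about 7.5 mN in Krebs–Henseleit, 37 °C, 95% O2/5% CO2, mepyramine 1 μM present. Field stimulated at 15 V, 0.5 ms, 0.1 Hz. Cumulative (R)-α-methylhistamine curves (1–1000 nM) recorded before and after antagonist; rightward shift corrected by the shift in daily controls.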

Histamine H3 receptor [4] = target: T2, Histamine H3 receptor (Homo sapiens, UniProt Q9Y5N1); experiment: (§3) Effect on specific [35S]GTP-gamma-S, Binding to HEK293 cell membranes expressing the human Histamine H3 receptor; assay type: functional
In short: (§4)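 HEK293 cells stably transfected with human H3 receptor (selected with 2 mg/mL G418, maintained in 1 mg/mL). Membranes prepared in Tris/HCl 50 mM pH 7.5; 10–20 μg protein incubated 60 min at 20 °C with 0.1 nM [35S]GTPγS ± drug in Tris 50 mM, NaCl 100 mM, MgCl2 10 mM, GDP 10 μM.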

Histamine H3 receptor [5] = target: T2, Histamine H3 receptor; experiment: as §3; assay type: functional; in short: as §4; remark: listed apart in the source

Sequence of Histamine H2 receptor (P47747 whole entry): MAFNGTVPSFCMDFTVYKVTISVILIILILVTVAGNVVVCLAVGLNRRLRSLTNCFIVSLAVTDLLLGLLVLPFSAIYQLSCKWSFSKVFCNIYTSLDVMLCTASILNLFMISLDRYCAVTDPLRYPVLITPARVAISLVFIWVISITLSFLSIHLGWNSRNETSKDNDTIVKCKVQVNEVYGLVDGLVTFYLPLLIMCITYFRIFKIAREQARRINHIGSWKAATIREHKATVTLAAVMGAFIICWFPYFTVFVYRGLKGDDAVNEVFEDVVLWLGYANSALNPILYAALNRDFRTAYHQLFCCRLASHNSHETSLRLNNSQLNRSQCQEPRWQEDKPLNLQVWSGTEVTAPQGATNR
T2 sequence (Q9Y5N1 whole entry): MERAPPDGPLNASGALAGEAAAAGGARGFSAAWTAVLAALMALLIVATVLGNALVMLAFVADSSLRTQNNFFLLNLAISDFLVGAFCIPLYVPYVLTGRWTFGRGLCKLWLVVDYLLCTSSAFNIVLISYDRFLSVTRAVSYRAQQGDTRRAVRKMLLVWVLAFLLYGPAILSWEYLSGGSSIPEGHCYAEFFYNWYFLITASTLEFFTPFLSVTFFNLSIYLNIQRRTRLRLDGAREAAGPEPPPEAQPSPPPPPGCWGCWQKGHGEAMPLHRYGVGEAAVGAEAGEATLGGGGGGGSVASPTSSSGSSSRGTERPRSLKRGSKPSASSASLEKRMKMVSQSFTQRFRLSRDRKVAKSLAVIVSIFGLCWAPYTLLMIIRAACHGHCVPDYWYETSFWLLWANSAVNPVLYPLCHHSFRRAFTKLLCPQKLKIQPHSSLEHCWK
Sequence of Histamine H3 receptor (Cavia porcellus, UniProt Q9JI35) (Q9JI35 whole entry): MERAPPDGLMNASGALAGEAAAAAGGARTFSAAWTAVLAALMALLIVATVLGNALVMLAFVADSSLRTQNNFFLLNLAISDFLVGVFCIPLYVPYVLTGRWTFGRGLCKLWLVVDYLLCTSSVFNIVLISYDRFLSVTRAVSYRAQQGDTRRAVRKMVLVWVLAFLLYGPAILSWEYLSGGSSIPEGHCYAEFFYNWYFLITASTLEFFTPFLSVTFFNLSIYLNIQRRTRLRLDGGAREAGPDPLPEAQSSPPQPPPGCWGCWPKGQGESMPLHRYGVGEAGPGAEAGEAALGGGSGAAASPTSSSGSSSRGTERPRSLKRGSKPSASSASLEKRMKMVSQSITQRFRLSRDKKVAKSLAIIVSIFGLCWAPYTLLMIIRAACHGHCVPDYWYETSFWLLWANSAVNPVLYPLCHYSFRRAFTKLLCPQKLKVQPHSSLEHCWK
Sequence of Histamine H1 receptor (P31389 whole entry): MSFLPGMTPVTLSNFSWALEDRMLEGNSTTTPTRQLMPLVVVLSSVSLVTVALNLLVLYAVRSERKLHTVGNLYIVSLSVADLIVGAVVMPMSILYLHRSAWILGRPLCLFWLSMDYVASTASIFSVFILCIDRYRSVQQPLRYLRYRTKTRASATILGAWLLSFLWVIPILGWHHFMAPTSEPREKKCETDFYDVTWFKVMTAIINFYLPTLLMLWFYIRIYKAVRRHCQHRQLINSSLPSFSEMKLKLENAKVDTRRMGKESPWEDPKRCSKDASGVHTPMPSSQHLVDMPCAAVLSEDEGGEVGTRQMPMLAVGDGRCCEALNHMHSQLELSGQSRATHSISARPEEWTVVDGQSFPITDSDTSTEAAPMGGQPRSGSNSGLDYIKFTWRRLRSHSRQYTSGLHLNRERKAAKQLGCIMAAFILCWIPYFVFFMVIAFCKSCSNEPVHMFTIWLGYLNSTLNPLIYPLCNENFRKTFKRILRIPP
T1 sequence (Q9QYN8 whole entry): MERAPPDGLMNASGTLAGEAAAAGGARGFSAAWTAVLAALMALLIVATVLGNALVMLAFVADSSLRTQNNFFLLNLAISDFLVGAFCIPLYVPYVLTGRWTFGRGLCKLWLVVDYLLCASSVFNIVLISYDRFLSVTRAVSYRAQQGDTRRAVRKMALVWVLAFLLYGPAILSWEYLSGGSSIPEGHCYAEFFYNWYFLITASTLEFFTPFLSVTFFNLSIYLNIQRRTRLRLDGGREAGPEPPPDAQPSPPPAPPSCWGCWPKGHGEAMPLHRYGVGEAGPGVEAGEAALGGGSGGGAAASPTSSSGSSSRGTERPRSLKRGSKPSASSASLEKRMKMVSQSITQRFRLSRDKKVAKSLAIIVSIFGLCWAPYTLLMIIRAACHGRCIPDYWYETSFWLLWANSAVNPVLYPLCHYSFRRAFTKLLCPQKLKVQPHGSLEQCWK

COCCCc1c[nH]cn1.O=C(O)C(=O)O was tested, and the Ki (Histamine H3 receptor [1]) was 0.29 µM, the ED50 (Mus musculus) was ~10 mg/kg and the Kb (Histamine H2 receptor) was > 31.6 µM. The Kb (Histamine H1 receptor) was > 100 µM and the Ki (Histamine H3 receptor [2]) was 0.316 µM.

In the case of CCCCCCCOCCCc1c[nH]cn1, the Kb (Histamine H3 receptor [3]) is reported as 0.0158 µM, the Kb (Histamine H2 receptor) is reported as 2 µM and the Kb (Histamine H1 receptor) is reported as > 100 µM. It also gave a Ki (Histamine H3 receptor [2]) of 0.0158 µM.

With C#CCCCOCCCc1c[nH]cn1 the Ki (Histamine H3 receptor [1]) was 0.038 µM, the Kb (Histamine H3 receptor [3]) was 0.316 µM and the Ki (Histamine H3 receptor [2]) was 0.0398 µM.

In the case of CCCOCCCc1c[nH]cn1.O=C(O)C(=O)O, the Ki (Histamine H3 receptor [1]) is reported as 0.23 µM, the ED50 (Mus musculus) is reported as 1.8 mg/kg and the Kb (Histamine H2 receptor) is reported as > 31.6 µM. For the same compound, the Kb (Histamine H1 receptor) was > 31.6 µM and the Ki (Histamine H3 receptor [2]) was 0.251 µM.

For CCCCCCCCOCCCc1c[nH]cn1.O=C(O)/C=C\C(=O)O, the ED50 (Mus musculus) was > 10 mg/kg, the Kb (Histamine H3 receptor [3]) was 0.1 µM and the Kb (Histamine H2 receptor) was 2.51 µM. It also gave a Kb (Histamine H1 receptor) of 15.8 µM.

For c1ccc(CC(COCCCc2c[nH]cn2)c2ccccc2)cc1 (stereo not given), the Ki (Histamine H3 receptor [1]) was 0.184 µM.

In the case of C#CCOCCCc1c[nH]cn1.O=C(O)C(=O)O, the Ki (Histamine H3 receptor [1]) is reported as 0.19 µM, the ED50 (Mus musculus) is reported as 0.57 mg/kg and the Intrinsic activity (Histamine H3 receptor [4]) is reported as 0.73. The Kb (Histamine H2 receptor) was > 31.6 µM, the Kb (Histamine H1 receptor) was > 316 µM and the EC50 (Histamine H3 receptor [5]) was 0.135 µM. For the same compound, the Ki (Histamine H3 receptor [2]) was 0.2 µM.

Compound O=C(c1ccc(OCCCc2c[nH]cn2)cc1)C1CC1 [CIPROXIFAN] has an ED50 (Mus musculus) of 0.14 mg/kg.

O=C(O)/C=C\C(=O)O.c1nc(COCCC2CCCCC2)c[nH]1 was tested, and the Ki (Histamine H3 receptor [1]) was > 0.5 µM and the ED50 (Mus musculus) was > 10 mg/kg.

In the case of CC(C)(C)OCCCc1c[nH]cn1.O=C(O)/C=C\C(=O)O, the Ki (Histamine H3 receptor [1]) is reported as 0.12 µM, the ED50 (Mus musculus) is reported as 1.3 mg/kg and the Kb (Histamine H2 receptor) is reported as > 31.6 µM. The Kb (Histamine H1 receptor) was > 100 µM and the Ki (Histamine H3 receptor [2]) was 0.126 µM.

CC(C)(C)OCCc1c[nH]cn1.O=C(O)C(=O)O was tested, and the Ki (Histamine H3 receptor [1]) was > 0.5 µM and the ED50 (Mus musculus) was > 10 mg/kg.

In the case of CCOCCCc1c[nH]cn1.O=C(O)C(=O)O, the ED50 (Mus musculus) is reported as 0.26 mg/kg, the Kb (Histamine H2 receptor) is reported as > 31.6 µM and the Kb (Histamine H1 receptor) is reported as > 100 µM.

With O=C(O)/C=C\C(=O)O.c1nc(CCCOCCCC2CCCCC2)c[nH]1 the ED50 (Mus musculus) was 1 mg/kg, the Kb (Histamine H2 receptor) was 50.1 µM and the Kb (Histamine H1 receptor) was 7.94 µM. It also gave a Ki (Histamine H3 receptor [2]) of 0.02 µM.

O=C(CCCOCCCc1c[nH]cn1)c1ccc(F)cc1.O=C(O)C(=O)O showed a Ki (Histamine H3 receptor [1]) of 0.014 µM and an ED50 (Mus musculus) of 0.28 mg/kg.

Work on N#CCCOCCCc1c[nH]cn1.O=C(O)C(=O)O yielded a Ki (Histamine H3 receptor [1]) of 0.674 µM and an ED50 (Mus musculus) of 3.2 mg/kg.

In the case of c1nc(COCC2CC3CCC2C3)c[nH]1 (stereo not given), the Ki (Histamine H3 receptor [1]) is reported as ~0.5 µM.

For O=C(COCCCc1c[nH]cn1)c1ccccc1.O=C(O)/C=C\C(=O)O, the Ki (Histamine H3 receptor [1]) was > 0.5 µM and the ED50 (Mus musculus) was > 10 mg/kg.

For CCCCOCCCc1c[nH]cn1.O=C(O)/C=C\C(=O)O, the Ki (Histamine H3 receptor [1]) was 0.056 µM, the ED50 (Mus musculus) was > 10 mg/kg and the Intrinsic activity (Histamine H3 receptor [4]) was 0.39. For the same compound, the EC50 (Histamine H3 receptor [5]) was 0.311 µM.

For c1ccc(C(OCCCc2cnc[nH]2)(c2ccccc2)c2ccccc2)cc1, the Ki (Histamine H3 receptor [1]) was > 0.5 µM and the ED50 (Mus musculus) was > 10 mg/kg.

CCCCCOCCCc1c[nH]cn1.O=C(O)/C=C\C(=O)O was tested, and the Ki (Histamine H3 receptor [1]) was 0.033 µM, the ED50 (Mus musculus) was > 30 mg/kg and the Kb (Histamine H3 receptor [3]) was 0.0631 µM. For the same compound, the Intrinsic activity (Histamine H3 receptor [4]) was 0.47, the Kb (Histamine H2 receptor) was > 31.6 µM and the Kb (Histamine H1 receptor) was 20 µM. It also gave an EC50 (Histamine H3 receptor [5]) of 0.097 µM and a Ki (Histamine H3 receptor [2]) of 0.0316 µM.

c1nc(CCCOCCC2CCCCC2)c[nH]1 was tested, and the Ki (Histamine H3 receptor [1]) was 0.011 µM and the Ki (Histamine H3 receptor [2]) was 0.01 µM.

In the case of C=CCOCCCc1c[nH]cn1.O=C(O)C(=O)O, the Ki (Histamine H3 receptor [1]) is reported as 0.2 µM, the ED50 (Mus musculus) is reported as 0.33 mg/kg and the Intrinsic activity (Histamine H3 receptor [4]) is reported as 0.63. The Kb (Histamine H2 receptor) was > 31.6 µM, the Kb (Histamine H1 receptor) was > 316 µM and the EC50 (Histamine H3 receptor [5]) was 0.336 µM. The Ki (Histamine H3 receptor [2]) was 0.2 µM.

Work on O=C(O)/C=C\C(=O)O.c1nc(CCCOCCCC2CCCC2)c[nH]1 yielded a Ki (Histamine H3 receptor [1]) of 0.007 µM, an ED50 (Mus musculus) of 0.28 mg/kg and a Kb (Histamine H3 receptor [3]) of 0.0158 µM. It also gave a Kb (Histamine H2 receptor) of 5.01 µM, a Kb (Histamine H1 receptor) of 20 µM and a Ki (Histamine H3 receptor [2]) of 0.00631 µM.

For c1nc(COCCCC2CCCCC2)c[nH]1, the Ki (Histamine H3 receptor [1]) was ≥ 0.5 µM.

With CCCCCCOCCCc1c[nH]cn1.O=C(O)/C=C\C(=O)O the Ki (Histamine H3 receptor [1]) was 0.014 µM, the ED50 (Mus musculus) was > 30 mg/kg and the Kb (Histamine H3 receptor [3]) was 0.0398 µM. For the same compound, the Intrinsic activity (Histamine H3 receptor [4]) was 0.49, the Kb (Histamine H2 receptor) was 10 µM and the Kb (Histamine H1 receptor) was 7.94 µM. For the same compound, the EC50 (Histamine H3 receptor [5]) was 0.04 µM and the Ki (Histamine H3 receptor [2]) was 0.0126 µM.

In the case of c1nc(COCC2CCCCC2)c[nH]1, the Ki (Histamine H3 receptor [1]) is reported as > 0.5 µM and the Ki (Histamine H3 receptor [2]) is reported as > 1 µM.

For C=CCCCOCCCc1c[nH]cn1.O=C(O)C(=O)O, the Ki (Histamine H3 receptor [1]) was 0.027 µM and the ED50 (Mus musculus) was ≥ 10 mg/kg.

O=C(COCCCc1c[nH]cn1)c1cccc([N+](=O)[O-])c1 was tested, and the Ki (Histamine H3 receptor [1]) was > 0.5 µM.

S=C(NC1CCCCC1)N1CCC(c2cnc[nH]2)CC1 [THIOPERAMIDE] showed an ED50 (Mus musculus) of 1 mg/kg.

c1nc(CCCOCC2CC2)c[nH]1 was tested, and the Ki (Histamine H3 receptor [1]) was 0.167 µM.

COCCOCCCc1c[nH]cn1 showed a Ki (Histamine H3 receptor [1]) of ~0.4 µM.

Compound CC(=O)CCOCCCc1c[nH]cn1 has a Ki (Histamine H3 receptor [1]) of 0.143 µM.
